Assay results published in ChEMBL document CHEMBL4041491, “Imidazo[1,2-a]pyrazin-8-amine core for the design of new adenosine receptor antagonists: Structural exploration to target the A3 and A2A subtypes” (Eur J Med Chem, 2017).
Activity calls are given as the source filed them. No cut-off for these calls is given here.

What was measured:
[1] = molecular target: T1, Adenosine receptor A2b (Homo sapiens) (UniProt P29275); experiment: Antagonist activity at human A2B receptor expressed in CHO cells assessed as inhibition of NECA-stimulated cAMP production at 1 uM by [3H]cAMP competition binding based scintillation counting method relative to control; assay type: functional, cell-based
T1 sequence (whole entry): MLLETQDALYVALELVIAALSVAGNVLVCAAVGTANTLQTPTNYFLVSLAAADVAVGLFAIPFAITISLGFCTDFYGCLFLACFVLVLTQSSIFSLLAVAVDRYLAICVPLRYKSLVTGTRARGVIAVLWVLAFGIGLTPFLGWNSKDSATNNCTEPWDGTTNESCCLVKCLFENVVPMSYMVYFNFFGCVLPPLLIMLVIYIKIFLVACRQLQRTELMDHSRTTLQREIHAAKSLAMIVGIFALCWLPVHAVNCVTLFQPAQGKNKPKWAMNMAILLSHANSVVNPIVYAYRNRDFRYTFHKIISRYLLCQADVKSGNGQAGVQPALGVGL
In short: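 Transfected CHO cells (1 × 10^6/assay) in buffered saline pH 7.4 with adenosine deaminase 2 IU/ml and Ro 20-1724, preincubated 10 min at 37 °C. Test compound at 1 μM against 200 nM NECA-stimulated cAMP. TCA stop, ether extraction, cAMP measured by [3H]cAMP competition binding to bovine adrenal binding protein. Result given as percent inhibition.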

[2] = molecular target: T2, Adenosine receptor A2a (Homo sapiens, UniProt P29274); experiment: Displacement of [3H]ZM241385 from human adenosine A2A receptor expressed in CHO cell membranes after 60 mins by scintillation counting method
T2 sequence (P29274 whole entry): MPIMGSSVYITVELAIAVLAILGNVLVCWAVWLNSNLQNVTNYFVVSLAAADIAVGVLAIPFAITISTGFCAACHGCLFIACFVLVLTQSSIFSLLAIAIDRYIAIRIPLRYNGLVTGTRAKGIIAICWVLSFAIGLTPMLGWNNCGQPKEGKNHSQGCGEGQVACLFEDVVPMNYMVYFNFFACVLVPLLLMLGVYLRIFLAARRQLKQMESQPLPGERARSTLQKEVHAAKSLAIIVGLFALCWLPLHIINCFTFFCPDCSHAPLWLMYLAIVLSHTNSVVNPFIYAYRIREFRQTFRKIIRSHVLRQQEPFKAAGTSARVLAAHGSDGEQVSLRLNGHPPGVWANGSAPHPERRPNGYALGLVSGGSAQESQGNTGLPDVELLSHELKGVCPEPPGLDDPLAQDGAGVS
In short: (§1)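 hA2A CHO membranes (50 µg protein) with 1 nM [3H]ZM241385 in 50 mM Tris HCl, 10 mM MgCl2, pH 7.4, 60 min at 4 °C. Six to eight antagonist concentrations, or 1 µM for percent inhibition. Nonspecific binding with 1 µM ZM241385. Ki via Cheng–Prusoff, four assays in duplicate, means ± SEM.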

[3] = molecular target: T3, Adenosine receptor A1 (Homo sapiens, UniProt P30542); experiment: Displacement of [3H]DPCPX from human adenosine A1 receptor expressed in CHO cell membranes after 120 mins by scintillation counting method
T3 sequence (P30542 whole entry): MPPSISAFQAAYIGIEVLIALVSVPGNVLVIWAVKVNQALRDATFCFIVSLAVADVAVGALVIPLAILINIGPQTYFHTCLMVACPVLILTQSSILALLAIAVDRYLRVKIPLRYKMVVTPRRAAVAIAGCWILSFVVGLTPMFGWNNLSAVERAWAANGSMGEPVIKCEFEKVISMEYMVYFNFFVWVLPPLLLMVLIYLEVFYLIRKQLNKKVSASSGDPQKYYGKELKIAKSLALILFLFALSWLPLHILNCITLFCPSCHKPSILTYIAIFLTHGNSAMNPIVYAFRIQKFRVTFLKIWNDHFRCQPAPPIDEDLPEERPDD
In short: (§2)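 hA1 CHO membranes (50 µg protein) with 1 nM [3H]DPCPX in 50 mM Tris HCl pH 7.4, 120 min at 25 °C. Six to eight antagonist concentrations, or 1 µM for percent inhibition. Nonspecific binding with 1 µM DPCPX. Ki via Cheng–Prusoff, four assays in duplicate, means ± SEM.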

[4] = molecular target: T4, Adenosine receptor A3 (Homo sapiens, UniProt P0DMS8); experiment: Displacement of [125I]AB-MECA from human adenosine A3 receptor expressed in CHO cell membranes at 1 uM after 120 mins by scintillation counting method relative to control
T4 sequence (P0DMS8 whole entry, looked up): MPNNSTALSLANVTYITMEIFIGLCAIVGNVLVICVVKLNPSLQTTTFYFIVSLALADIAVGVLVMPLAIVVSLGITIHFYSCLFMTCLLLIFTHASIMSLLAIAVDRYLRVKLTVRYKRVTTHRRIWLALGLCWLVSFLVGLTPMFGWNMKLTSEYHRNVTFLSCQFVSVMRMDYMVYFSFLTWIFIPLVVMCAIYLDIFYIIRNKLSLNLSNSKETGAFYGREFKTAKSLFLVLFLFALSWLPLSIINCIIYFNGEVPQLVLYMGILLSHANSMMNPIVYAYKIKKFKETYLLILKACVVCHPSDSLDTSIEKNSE

[5] = tested on: Hippocampus; experiment: Anti-ischemic activity in Wistar rat hippocampal slices assessed as peak amplitude of 30 mins oxygen-glucose deprivation-induced anoxic depolarization at 200 nM by electrophysiology method (reference value: -7.5 +/- 1.2 mV); assay type: functional
In short: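 Rat hippocampal slices, extracellular d.c. recording in CA1 stratum radiatum. 30-min OGD, then reperfusion with oxygenated glucose aCSF. Compound at 200 nM, diluted from DMSO stock into aCSF, applied 15 min before, during and 5 min after OGD. AD latency in min from OGD onset; amplitude in mV at peak negativity. Mean ± SEM, n slices.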

[6] = molecular target: T4, Adenosine receptor A3; experiment: Antagonist activity at human A3 receptor expressed in CHO cells assessed as inhibition of CI-IB-MECA-mediated inhibition of cAMP production by [3H]cAMP competition binding based scintillation counting method; assay type: cell-based
In short: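 hA3-transfected CHO cells (1 × 10^6/assay) in buffered saline pH 7.4 with adenosine deaminase and Ro 20-1724, preincubated 10 min at 37 °C. Antagonism of 100 nM Cl-IB-MECA inhibition of 1 µM forskolin-stimulated cAMP. cAMP measured by [3H]cAMP protein-binding assay. IC50 by sigmoid nonlinear regression, four independent experiments in triplicate, means ± SEM.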

[7] = tested on: Hippocampus; experiment: Anti-ischemic activity in Wistar rat hippocampal slices assessed as latency time for 30 mins oxygen-glucose deprivation-induced occurrence of anoxic depolarization at 200 nM by electrophysiology method (reference value: 6.3 +/- 0.3 min)
[8] = molecular target: T2, Adenosine receptor A2a; experiment: Displacement of [3H]ZM241385 from human adenosine A2A receptor expressed in CHO cell membranes at 1 uM after 60 mins by scintillation counting method relative to control; in short: as §1
[9] = molecular target: T5, Adenosine receptor A3 (Rattus norvegicus) (UniProt P28647); experiment: Displacement of [125I]AB-MECA from rat adenosine A3 receptor expressed in HEK293 cell membranes at 1 uM after 120 mins by scintillation counting method relative to control
T5 sequence (whole entry): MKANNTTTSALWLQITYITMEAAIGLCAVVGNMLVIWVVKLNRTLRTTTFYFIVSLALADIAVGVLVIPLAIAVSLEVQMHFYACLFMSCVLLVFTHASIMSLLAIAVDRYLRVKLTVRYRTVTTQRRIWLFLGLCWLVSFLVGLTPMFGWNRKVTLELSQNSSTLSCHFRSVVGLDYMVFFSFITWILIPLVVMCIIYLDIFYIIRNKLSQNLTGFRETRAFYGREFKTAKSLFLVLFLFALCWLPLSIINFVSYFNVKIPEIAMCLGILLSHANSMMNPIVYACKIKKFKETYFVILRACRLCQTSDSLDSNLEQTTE
In short: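 rA3 receptor in HEK293 membranes (10 μg protein), 0.5 nM [125I]AB-MECA, 50 mM Tris–HCl, 10 mM MgCl2, 1 mM EDTA, pH 7.4, 120 min at 25 °C. Nonspecific binding with 1 μM AB-MECA; filtration and scintillation counting. Percent inhibition of specific binding at 1 µM.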

[10] = tested on: Hippocampus; experiment: Anti-ischemic activity in Wistar rat model of 7 mins oxygen-glucose deprivation-induced cerebral ischemia assessed as recovery of fEPSP amplitude in CA1 region of hippocampal slices at 200 nM incubated for 15 mins prior to induction of oxygen-glucose deprivation and maintained during entire period of oxygen-glucose deprivation/reoxygenation subsequent incubation for 5 mins after OGD insult measured up to 15 mins by electrophysiology method; assay type: functional, tissue-based
In short: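 Rat hippocampal slices, CA1 stratum radiatum stimulated (80 μs, 0.066 Hz) at 40–50% of maximal fEPSP. Compound at 200 nM in aCSF, DMSO ≤0.05%, applied 15 min before, during and 5 min after 7-min OGD, then reperfusion in oxygenated aCSF. fEPSP amplitude expressed as % of mean over the 5 min before OGD.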

[11] = molecular target: T6, Adenosine receptor A1 (Homo sapiens) (UniProt P30542); experiment: Displacement of [3H]DPCPX from human adenosine A1 receptor expressed in CHO cell membranes at 1 uM after 120 mins by scintillation counting method relative to control; in short: as §2
T6 sequence (whole entry): T3 sequence (P30542 whole entry)

[12] = molecular target: T4, Adenosine receptor A3; experiment: Displacement of [125I]AB-MECA from human adenosine A3 receptor expressed in CHO cell membranes after 120 mins by scintillation counting method
In short: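 hA3 CHO membranes (50 µg protein) with 0.5 nM [125I]AB-MECA in 50 mM Tris HCl, 10 mM MgCl2, 1 mM EDTA, pH 7.4, 120 min at 4 °C. Six to eight ligand concentrations, or 1 µM for percent inhibition. Nonspecific binding with 1 µM AB-MECA; GF/B filtration. Ki by Cheng–Prusoff, four assays in duplicate, means ± SEM.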

inhibition [1] [%] | Ki [2] [nM] | Ki [3] [nM] | inhibition [4] [%] | IC50 [6] [nM] | inhibition [8] [%] | inhibition [9] [%] | inhibition [11] [%] | Ki [12] [nM] | SMILES | Activity [5] [mV] | Time [7] [min] | Activity [10]
36 | 310 | 180 | 23 | – | – | – | – | – | Nc1nc(-c2ccccc2)cn2cc(-c3ccccc3)nc12 | – | – | –
10 | 520 | 143 | 21 | – | – | – | – | – | Nc1nc(-c2ccccc2)cn2cc(-c3ccco3)nc12 | – | – | –
3 | – | – | – | 172 | 1 | 2 | 11 | 54 | O=C(Nc1nc(-c2ccccc2)cn2cc(-c3ccccc3)nc12)c1cccnc1 | -7.1 | 8.2 | Active
29 | 265 | 210 | 28 | – | – | – | – | – | Nc1nc(Br)cn2cc(-c3ccco3)nc12 | – | – | –
